# Screening results from PubChem BioAssay.
# An excerpt weighted towards active compounds, which were near 3.3% of everything screened.
# NRP1-CendR mod – NRP-1/CendR interaction modulation | inhibition, % at 25 µM | O14786 | FAM-RPARPAR peptide binding to NRP-1, fluorescence polarization | actives 0.85% (n = 360,000);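 active means inhibition or corrected inhibition above about 18%, plus a signal ratio from 0.5 to 1.5, limit read from the data, passing the limit was not always enough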
# sPLA2-III inh – Blocks human group III sPLA2 activity | Q9NZ20 | AID 743126 | QFRET BODIPY PC-A2 liposome hydrolysis, fluorescence | inhibition, % at 12.2 µM | actives 0.56% (n = 370,000);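 active means inhibition above mean plus 3 SD of compounds lying within the high and low control bounds, cut at about 19% in these data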;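 further: 0% = median of test compound wells and 100% = no enzyme DMSO wells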
# Target sequence (Q9NZ20 whole entry, looked up): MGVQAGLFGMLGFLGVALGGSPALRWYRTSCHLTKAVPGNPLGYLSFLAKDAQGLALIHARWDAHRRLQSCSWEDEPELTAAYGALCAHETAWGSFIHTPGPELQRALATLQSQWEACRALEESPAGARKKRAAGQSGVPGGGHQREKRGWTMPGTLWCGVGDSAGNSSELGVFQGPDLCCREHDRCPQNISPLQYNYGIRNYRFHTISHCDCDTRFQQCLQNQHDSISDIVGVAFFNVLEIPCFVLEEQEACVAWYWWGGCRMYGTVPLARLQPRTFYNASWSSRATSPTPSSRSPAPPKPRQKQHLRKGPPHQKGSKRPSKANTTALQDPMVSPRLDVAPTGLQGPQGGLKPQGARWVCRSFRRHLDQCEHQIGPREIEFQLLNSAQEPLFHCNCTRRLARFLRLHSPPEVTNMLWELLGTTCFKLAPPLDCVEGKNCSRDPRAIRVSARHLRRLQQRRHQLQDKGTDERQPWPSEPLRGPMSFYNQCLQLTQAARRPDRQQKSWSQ
# Hep lipid drop – hepatic lipid droplet formation modulation. AML12 mouse hepatocytes, oleate lipid droplets, BODIPY imaging. inhibition, % at 6.5 µM. actives 0.4% (n = 240,000);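 active means lipid droplet intensity inhibited by at least 50%, with more than 500 cells counted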
#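 Assay system: AML12 hepatocytes (mouse); Probe or stimulus: oleic acid at 100 µM to induce lipid droplet formation; Dosing: compound at 6.5 µM only; Schedule: compound with oleate, overnight; Detection: fluorescence imaging, 20x objective, two fields per well; Measure: % inhibition of lipid droplet signal.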
# PfM18AAP inh – blocks P. falciparum M18 aspartyl aminopeptidase; inhibition, % at 7.35 µM; actives 1.2% (n = 290,000); recombinant PfM18AAP, H-Glu-NHMec fluorogenic cleavage; AID 1822;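 active means inhibition above the campaign mean inhibition over all tested compounds plus 3 SD, cut at about 28% in these data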;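 further: 0% = plate median of test compound wells and 100% = 2 mM ZnCl2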
# HTR2A ag – mouse HTR2A agonism via beta-arrestin recruitment. P35363. CHO-K1 mHTR2A beta-arrestin complementation, luminescence; percent of 30 µM serotonin response. actives 0.66% (n = 360,000). activation, % at 7.6 µM;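 active means activation above a run cutoff, the mean activation of all tested compounds plus 3 SD, cut at about 14% in these data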;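 further: 0% = plate median of compound wells and 100% = 30 µM serotonin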
# Arr AP2 block – inhibitors of human beta-arrestin and AP2 interaction | inhibition, % at 10 µM | AID 504490 | actives 0.31% (n = 340,000) | FITC-arrestin peptide / GST-AP2 beads, flow cytometry; AP2 beta2 appendage carries R879A mutation;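 active means inhibition above a set limit, near 3 SD of compounds lacking own fluorescence, cut at about 54% in these data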;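 further: plate controls were DMSO wells for no effect and 5 µM unlabelled arrestin peptide for full effect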
#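 Assay system: GST-AP2 R879A bound to glutathione beads, E. coli-expressed; Medium: PBS with 0.05% Tween 20 and 0.1% BSA; Also added: fluorescein-tagged arrestin peptide at 50 nM final; Timing: 12 min plus 1 h, RT; Measured by: flow cytometry, FL1 (488/535 nm); Evaluation: percent drop in bead-associated FITC signal.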
# OPRM1 ag – activates human mu opioid receptor in HTR2A counterscreen. shares compounds with HTR2A ag. U2OS OPRM1 beta-arrestin PathHunter, luminescence; DMSO 0%, DAMGO 9.3 µM 100%. activation, % at 9.3 µM. actives 5.3% (n = 2,300);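 active means mean activation above the mean of DMSO-only wells plus 3 SD, cut at about 0.5% in these data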
# m5-HT2A ag conf – mouse HTR2A agonism confirmed; shares compounds with HTR2A ag; CHO-K1 PathHunter beta-arrestin recruitment, luminescence; DMSO 0%, 30 µM serotonin 100%; activation, % at 7.6 µM; actives 19% (n = 2,300); AID 624381;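 active means mean activation across triplicates above the hit threshold derived in the original primary screen, cut at about 15% in these data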
# * = called active by the depositor; . = not tested or not shown.
SMILES,NRP1-CendR mod,sPLA2-III inh,Hep lipid drop,PfM18AAP inh,HTR2A ag,Arr AP2 block,OPRM1 ag,m5-HT2A ag conf
Cc1[nH]nc(C(=O)NN=Cc2ccccc2Cl)c1N=NN(C)C,-4,-10,.,.,12,-17,.,.
COc1cc2oc(=O)cc(CN3CCN(c4ccc(Cl)c(Cl)c4)CC3)c2cc1Cl,-2,-3,.,.,25*,.,-1,9
O=C(Nc1ccc(N2CCOCC2)cc1N1CCOCC1)c1ccc(F)cc1,4,12,.,.,5,30,.,.
COc1ccc(NC(=O)CSc2nc3ccccc3c(=O)n2CCCN2CCOCC2)c(OC)c1,4,-4,3,-3,39*,9,-1,12
O=C(COC(=O)c1ccccc1NC(=O)c1ccccc1)c1cccc([N+](=O)[O-])c1,-18,-8,6,2,-1,-15,.,.
CC(C)(C)NC(=O)C(c1cc2ccccc2o1)n1c(=O)c(-c2ccco2)nc2ccccc21 (configuration not stated),-53,9,.,.,16*,.,-1,-4
CCOC(=O)C(C(=O)OCC)C(=O)c1cccc2ccc3ccccc3c12,2,-7,.,.,-2,.,.,.
C#CCOc1ccc(C2C3=C(CC(C)(C)CC3=O)N(CC(=O)O)C3=C2C(=O)CC(C)(C)C3)cc1,2,8,4,5,-1,4,.,.
CCOC(=O)CC(=O)CSCC(=O)Nc1ccc(C)cc1,4,-11,0,17,16*,14,0,1
O=C(NCCN1CCN(c2ccccc2F)CC1)C1CCCN(S(=O)(=O)c2cnc[nH]2)C1 (configuration not stated),-10,-9,.,-12,19*,1,-1,60*
O=C(Nc1cccc2nsnc12)c1ccc(-c2cccc(Cl)c2)o1,-48,-2,.,-27,16*,28,0,0
Cc1cc(NS(=O)(=O)c2ccc(NC(=S)NC(=O)c3cccc(S(=O)(=O)N(C)C)c3)cc2)no1,3,1,25,3,16*,17,-1,-4
c1ccc(COc2ccc(CN3CCN(c4ccccn4)CC3)cc2)cc1,10,-7,10,2,27*,-2,-1,99*
CCn1c(CNC(=O)COc2ccc(C(C)C)cc2)nnc1SCC(=O)Nc1ccccc1C(C)C,-2,-21,.,3,18*,-3,0,2
O=C(NCCCn1ccnc1)/C(=C\c1ccco1)NC(=O)c1ccco1,-3,4,-5,9,15*,21,-1,-3
Cc1ccc(C(=O)N=c2sccn2C)cc1C,9,-4,4,2,18*,0,-1,-4
Clc1ccc(CN2CCN(c3ncccn3)CC2)cc1Cl,8,2,8,-14,27*,25,0,112*
Nc1ccn([C@@H]2O[C@H](C(=O)N[C@H](Cc3ccccc3)C(=O)NCC(F)(F)F)[C@@H](O)[C@H]2O)c(=O)n1,.,-3,.,.,.,.,.,.
c1cncc(Nc2nc(-c3ccncc3)cs2)c1,3,1,.,-9,0,3,.,.
COc1ccccc1N/N=C/c1c(CO)cnc(C)c1O,1,-1,8,7,5,-2,.,.
CCc1ccc(NC(=O)CSc2nc3ccccc3c(=O)n2CCCN2CCC(C)CC2)cc1,-4,-14,-19,-3,48*,23,0,20*
Cc1cc(Cl)ccc1C(=O)C1CCCN(C(=O)c2cc(C(C)C)no2)C1 (configuration not stated),8,-1,3,-10,46*,49,0,-5
O=C(Nc1ccc2[nH]ccc2c1)c1cccs1,12,3,0,-7,15*,-8,0.9*,2
Cc1cc2cc(C(c3nnnn3C3CCCC3)N(Cc3cccnc3)Cc3ccco3)c(=O)[nH]c2cc1C (configuration not stated),1,-1,34,11,2,13,.,.
COc1cccc(Cn2cnc(-c3ccccc3OC)c2-c2cccs2)c1,-6,-2,.,.,24*,.,-1,-7
SMILES,NRP1-CendR mod,sPLA2-III inh,Hep lipid drop,PfM18AAP inh,HTR2A ag,Arr AP2 block,OPRM1 ag,m5-HT2A ag conf
COc1ccc2ccccc2c1C=NNC(=O)c1cc(-c2ccc(C)c(C)c2)n[nH]1,.,-13,.,.,.,.,.,.
Cc1nnc(NC(=O)c2nc(S(=O)(=O)Cc3ccccc3)ncc2Cl)s1,-2,4,-22,-21,15*,-8,0,-2
COc1ccccc1NC(=O)N(Cc1ccco1)Cc1cc2c(C)ccc(C)c2[nH]c1=O,12,7,-18,2,1,9,.,.
CCCCCCn1c(-c2ccc(Cl)cc2Cl)csc1=Nc1ccccc1,.,1,.,.,.,.,.,.
CC(/C=N/n1c(-c2ccncc2)n[nH]c1=S)=C\c1ccco1,-93,23*,-24,11,20*,22,-1,-3
CCOc1ccc(S(=O)(=O)N2CCCCC2)cc1NC(=O)Cc1ccsc1,-4,-2,.,.,7,0,.,.
O=C(Nc1cccc(C(=O)O)c1)/C(=C\c1ccccc1)NC(=O)c1ccccc1,4,4,-12,-3,18*,-2,-1,-3
O=C(Nc1nc2ccccc2s1)c1ccc(N2CCCCC2)c([N+](=O)[O-])c1,1,-4,12,0,49*,-5,-1,18*
COC1=C(Br)C(=O)c2nc(C)ccc2C1=O,19,4,.,.,-1,.,.,.
COc1cc(C2C(C(=O)c3ccc(C)o3)=C(O)C(=O)N2c2cc(C)on2)ccc1OCc1ccccc1 (configuration not stated),-6,2,0,6,-3,19,.,.
CC(C)NC(=O)N[C@H]1CC[C@H](CC(=O)NCc2ccc(Oc3ccccc3)cc2)O[C@@H]1CO,-17,14,.,.,15*,.,-1,-4
CC(=O)/C=N/Nc1ccccc1,1,3,.,-3,1,-4,.,.
COc1ccc(C(=O)OCc2ccc(C)cc2)cc1S(=O)(=O)N1CCOCC1,13,-7,.,.,18*,-3,0,-3
COc1ccc(-c2nc3n(c2C)CCC3)cc1,0,3,-40,-6,23*,15,0,15*
